The source made the active and inactive calls.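 How the source made its calls, unless noted: active means fluorescence slope higher than the sample average by over 3 SD (cut at about -0.22 in these data, passing the limit was not always enough); inactive means the rest.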
Tests used:
[1] = inhibitors of TNFa-induced NFkB p65 translocation, primary screen, imaging, HUVEC, MLSMR starter and 10KST1 sets (AID 438;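 active means inhibition above 20% together with a positive visual image hit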;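 further: compound added about 3h40 before a 20 min TNFalpha stimulation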;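 on inhibition: signal is the nuclear over cytoplasmic p65 intensity ratio per well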); settings: HUVEC TNFa-induced p65 nuclear translocation; cell count: measured here: nuclei count (cytotoxicity indicator), at 2.08 µM; inhibition: at 2 µM, stronger effect = higher value, 0% TNFa-plus-vehicle, 100% no-TNFa wells
[2] = inhibitors of E-selectin induction by TNFa, primary screen, imaging, HUVEC, immunofluorescence, MLSMR starter and 10KST1 sets (AID 487;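 active means visually confirmed hit in the image check and inhibition above 20%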;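 on inhibition: signal is fraction of cell area covered by stained E-selectin grains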;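 on nuclei count: 100% = median nuclei count of all wells on the same plate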); settings: HUVEC TNFalpha-induced E-selectin immunofluorescence imaging, at 2 µM; inhibition: stronger effect = higher value; nuclei count: measured here: cell number, toxicity
[3] = DUSP6 inhibitors restoring Erk phosphorylation by chemical complementation, primary imaging in DUSP6-transfected HeLa (AID 609;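 active means compounds giving at least 50% inhibition in the cell-based MKP-3 phosphatase rescue imaging test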;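 on inhibition: phospho-Erk level distribution per well compared with pooled transfected vehicle control wells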); settings: HeLa MKP-3 transfected, phospho-Erk imaging KS statistic, at 10 µM, cells stimulated with TPA for 15 min
[4] = biological target: Dual specificity protein phosphatase 6 (Homo sapiens) (UniProt Q16828); test: as above; settings: HeLa MKP-3 transfected, phospho-Erk imaging KS statistic; at 10 µM; stronger effect = higher value; cells stimulated with TPA for 15 min
[5] = biological target: Voltage-gated potassium channel subunit beta-2 (Rattus norvegicus) (UniProt P62483); test: KvBeta enzyme negative modulators, primary screen, biochemical, NADPH fluorescence (AID 622); settings: recombinant KvBeta, 4-cyanobenzaldehyde reduction, at 10 µM, stronger effect = higher value;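 further: slope of raw intensity against log time taken from 70 to 1610 s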
[6] = biological target: Voltage-gated potassium channel subunit beta-2 (Rattus norvegicus) (UniProt P62483); test: KvBeta positive modulators, primary screen, biochemical, NADPH fluorescence (AID 623;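 active means NADPH fluorescence slope more negative than the mean of all samples by about 3 SD, 99.7% confidence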;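 further: fluorescence intensity change per second fitted from 20 to 320 s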); settings: Recombinant KvBeta, NADPH fluorescence decrease slope, 10 min; at 10 µM; stronger effect = lower value
[7] = biological target: Alpha-2C adrenergic receptor (Homo sapiens) (UniProt P18825); test: modulators of alpha2C/GIRK thallium flux, primary screen, cell-based, HEK293 alpha2C/GIRK1/2 (AID 624;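 active means fluorescence slope after compound addition differing from the mean of all screened samples at 99.7% confidence, in either direction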;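 further: slope of fluorescence ratio to pre-addition baseline per second over 15 to 24 s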); settings: thallium flux BTC fluorescence, at 10 µM, actives lie on both sides
[8] = inhibitors of larval lipid processing in zebrafish, primary screen, whole organism, PED6 fluorescence, gall bladder and intestine (AID 686;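 active means a full or partial loss of lipid-probe fluorescence in the fish gall bladder, intestine or both, judged by eye; inactive means no fluorescence loss, or compound toxic to the fish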;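 further: larvae 5 to 7 days old with five fish per well; signal comes from phospholipase A2 cleavage of quenched PED6 carried via bile; overnight exposure to compound and PED6 before scoring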); settings: Zebrafish larvae PED6 lipid processing, fluorescence scoring; screened at 20 µM (by protocol)
How it was run: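 System: live zebrafish larvae aged 5-7 days, whole organism; measure: graded gall bladder and intestinal fluorescence inhibition per well; incubation: overnight exposure; reagent: ingested quenched lipid PED6 at 100 nM; signal: By-eye fluorescence microscopy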

[9] = inhibitors of Chlamydomonas gravitaxis, primary screen, whole organism, Chlamydomonas reinhardtii, WT vs cilia-less mutant, absorbance, 96-well (AID 463189;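 active means inhibition at or above 50% relative to wild type and mutant plate controls; inactive means inhibition below 50%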;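 further: 0% = wild type cc124 cells in DMSO and 100% = ciliumless bld1 mutant cells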); settings: OD600 absorbance, 2 days, at 10 µM, stronger effect = higher value
[10] = measured here: cell density z-score
[11] = measured here: nuclear c-Myc green intensity z-score
[12] = measured here: nuclear pErk red intensity z-score, stronger effect = higher value

Sequence of Alpha-2C adrenergic receptor (Homo sapiens) (P18825 whole entry, looked up): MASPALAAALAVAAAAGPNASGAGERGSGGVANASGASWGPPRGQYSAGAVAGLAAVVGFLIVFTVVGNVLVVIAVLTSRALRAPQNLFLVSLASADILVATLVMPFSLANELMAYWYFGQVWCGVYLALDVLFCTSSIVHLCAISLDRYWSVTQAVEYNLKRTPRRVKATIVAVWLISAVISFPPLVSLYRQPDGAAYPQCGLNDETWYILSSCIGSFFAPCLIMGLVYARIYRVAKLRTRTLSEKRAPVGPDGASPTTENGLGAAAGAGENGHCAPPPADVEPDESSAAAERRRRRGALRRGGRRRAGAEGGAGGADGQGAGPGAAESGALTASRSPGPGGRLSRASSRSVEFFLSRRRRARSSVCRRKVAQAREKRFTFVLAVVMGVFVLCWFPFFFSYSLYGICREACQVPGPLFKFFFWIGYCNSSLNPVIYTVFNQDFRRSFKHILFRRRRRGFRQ
Sequence of Voltage-gated potassium channel subunit beta-2 (Rattus norvegicus) (P62483 whole entry, looked up): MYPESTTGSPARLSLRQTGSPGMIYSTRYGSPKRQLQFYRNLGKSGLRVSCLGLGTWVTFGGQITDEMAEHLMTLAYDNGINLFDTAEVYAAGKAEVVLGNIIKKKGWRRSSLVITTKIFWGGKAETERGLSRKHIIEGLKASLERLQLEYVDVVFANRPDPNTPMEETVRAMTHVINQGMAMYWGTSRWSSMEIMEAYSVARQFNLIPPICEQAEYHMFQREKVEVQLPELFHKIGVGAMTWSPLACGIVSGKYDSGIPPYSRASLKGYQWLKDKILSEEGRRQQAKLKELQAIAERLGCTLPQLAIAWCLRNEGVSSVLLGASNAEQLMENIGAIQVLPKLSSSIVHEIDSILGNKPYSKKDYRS
Sequence of Dual specificity protein phosphatase 6 (Homo sapiens) (Q16828 whole entry, looked up): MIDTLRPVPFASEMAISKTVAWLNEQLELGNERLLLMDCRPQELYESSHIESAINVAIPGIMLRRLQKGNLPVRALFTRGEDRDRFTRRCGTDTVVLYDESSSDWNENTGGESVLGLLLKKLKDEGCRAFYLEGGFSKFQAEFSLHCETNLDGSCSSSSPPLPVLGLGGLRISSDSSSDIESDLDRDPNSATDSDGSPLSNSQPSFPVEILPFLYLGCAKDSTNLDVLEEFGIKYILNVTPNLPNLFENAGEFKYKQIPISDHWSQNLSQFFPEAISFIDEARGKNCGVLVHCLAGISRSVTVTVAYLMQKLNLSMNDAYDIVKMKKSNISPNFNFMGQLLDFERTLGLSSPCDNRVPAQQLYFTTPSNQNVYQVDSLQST

Row | SMILES | cell count [1] | inhibition [1] | inhibition [2] | nuclei count [2] | z-score [3, 10] | z-score [3, 11] | z-score [3, 12] | inhibition [4] | fluorescence slope [5] | NADPH fluorescence slope [6] | slope [7] | outcome [8] | inhibition [9]
1 | COc1ccc(-c2cc(=O)[nH]c(=O)[nH]2)cc1 | 636 | -16% (inactive) | -269% (inactive) | 186% | -0.456 | 0.584 | 0.91 | 3.66% (inactive) | -0.466 (inactive) | -0.000273 (inactive) | 0.00552 (inactive) | inactive | -6.46% (inactive)
2 | N#Cc1c(-c2ccco2)cc(C2CC2)nc1N | 528 | -3.5% (inactive) | -51.8% (inactive) | 107% | -1.1 | -0.229 | -0.103 | -1.12% (inactive) | -0.43 (inactive) | -0.00027 (inactive) | 0.00359 (inactive) | inactive | -5.69% (inactive)
3 | COC(=O)CNc1nc(-c2cccnc2)nc2ccccc12 | 543 | -5.9% (inactive) | -23.5% (inactive) | 156% | -0.375 | 1.95 | 0.774 | -11.9% (inactive) | -0.327 (inactive) | 8.2e-06 (inactive) | 0.0052 (inactive) | inactive | -0.905% (inactive)
4 | COc1ccccc1N1C(=O)C2ON(c3ccccc3)C(c3ccc(N(C)C)cc3)C2C1=O (configuration not stated) | 575 | -8.3% (inactive) | -66.7% (inactive) | 170% | -2.24 | 0.301 | 1.93 | -15% (inactive) | -0.503 (inactive) | -3e-05 (inactive) | 0.00352 (inactive) | inactive | 9.55% (inactive)
5 | CCN(CC)CCCn1c(C)cc2c(c1=O)C(c1cccc(Cl)c1)C(C#N)=C(N)O2 (configuration not stated) | 448 | 13.8% (inactive) | -49.3% (inactive) | 146% | -0.339 | 0.269 | 1.37 | 2.46% (inactive) | -0.388 (inactive) | -4.3e-05 (inactive) | 0.00525 (inactive) | inactive | -6.29% (inactive)
6 | CSc1nc(C)cc(OCCNS(=O)(=O)c2cc(C)ccc2C)n1 | 384 | -16% (inactive) | -21.6% (inactive) | 141% | 0.846 | -0.567 | -1.02 | 12.3% (inactive) | -0.414 (inactive) | -8.3e-05 (inactive) | 0.00593 (inactive) | inactive | 117% (active)
7 | CCOC(=O)CNS(=O)(=O)c1cc(-c2nn(C)c(=O)c3ccccc23)ccc1C | 560 | -1.9% (inactive) | 45.7% (inactive) | 144% | 1.99 | -1.09 | -0.809 | 8.76% (inactive) | -0.385 (inactive) | -1.9e-05 (inactive) | 0.00449 (inactive) | inactive | -1.44% (inactive)
8 | Clc1cccc(-c2nn3c(-c4cccc(Cl)c4)nnc3s2)c1 | 612 | -7.8% (inactive) | -20.4% (inactive) | 169% | 1.02 | 1.46 | -0.806 | -4.27% (inactive) | -0.412 (inactive) | -0.000162 (inactive) | 0.00698 (inactive) | inactive | 14.4% (inactive)
9 | O=c1/c(=C\c2cccn2-c2ccccc2)sc2nc3ccccc3n12 | 640 | -5.8% (inactive) | -42.1% (inactive) | 99.1% | -0.282 | 0.665 | 0.128 | 3.56% (inactive) | -0.181 (inactive) | 8.6e-06 (inactive) | 0.00666 (inactive) | inactive | 9.26% (inactive)
10 | CC(C)OC(=O)C(C#N)c1nc2ccccc2nc1N1CCN(Cc2ccc3c(c2)OCO3)CC1 (configuration not stated) | 351 | -4.7% (inactive) | -35.2% (inactive) | 129% | -0.0424 | 0.237 | -0.926 | 3.5% (inactive) | -0.459 (inactive) | -0.000113 (inactive) | 0.00323 (inactive) | inactive | 17% (inactive)
11 | COc1ccc(C2CC(C(F)(F)F)n3ncc(C(=O)Nc4cccc(O)c4)c3N2)cc1OC (configuration not stated) | 494 | -6.1% (inactive) | -14.4% (inactive) | 119% | -0.0495 | 0.084 | -0.887 | 1.75% (inactive) | -0.483 (inactive) | -0.00017 (inactive) | 0.0043 (inactive) | active; weak signal in gallbladder and intestine | -4.48% (inactive)
12 | Cc1cccc2c1NC(C)CC2C (configuration not stated) | 424 | -23.2% (inactive) | -291% (inactive) | 187% | 1.31 | -0.632 | -0.589 | 7.7% (inactive) | -0.292 (inactive) | -6.6e-06 (inactive) | 0.00419 (inactive) | active; weak signal in gallbladder and intestine | 5.59% (inactive)
13 | CC(C)Oc1ccc(C(=O)CCN2CCCCC2)cc1 | 457 | 6.5% (inactive) | -349% (inactive) | 163% | 0.309 | -0.269 | -0.0861 | -10.6% (inactive) | -0.258 (inactive) | 2.6e-05 (inactive) | 0.00524 (inactive) | inactive | 139% (active)
14 | CC1(C)Cc2c(sc3c4nnnn4c4nnnn4c23)CO1 | 634 | -12.5% (inactive) | -30.9% (inactive) | 164% | 0.452 | 0.0526 | 0.417 | 20.8% (inactive) | -0.493 (inactive) | -9.6e-05 (inactive) | 0.0051 (inactive) | inactive | 27.1% (inactive)

Source: PubChem BioAssay
